ChEMBL document CHEMBL3580585, “The synthesis of sulforaphane analogues and their protection effect against cisplatin induced cytotoxicity in kidney cells” (2014)
The source made the active and inactive calls. The calls are words filed in the database; no cut-off is given here.

Experiments:
LLC-PK1 [1] = experiment: Renoprotective activity against cisplatin-induced cytotoxicity in pig LLC-PK1 cells assessed as cell survival at 2.5 uM after 24 hrs by WST-1 assay in presence of 25 uM cisplatin (reference value: 60%); type: functional, Sus scrofa
Summary of the method: (§1)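 Pig kidney LLC-PK1 cells were given 25 µM cisplatin to cause oxidative stress, alongside test compound in dose-response format, up to 10 µM, or up to 2.5 µM for analogues toxic at high doses. Survival was read by WST-1 assay […]. Potency was taken as the concentration giving more than 60% cell survival.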

LLC-PK1 [2] = experiment: Renoprotective activity against cisplatin-induced cytotoxicity in pig LLC-PK1 cells assessed as cell survival at 10 uM after 24 hrs by WST-1 assay in presence of 25 uM cisplatin (reference value: 60%); type: functional, Sus scrofa; summary of the method: as §1
LLC-PK1 [3] = experiment: Renoprotective activity against cisplatin-induced cytotoxicity in pig LLC-PK1 cells assessed as decrease in phoshorylated JNK level by western blot analysis in presence of 25 uM cisplatin; type: functional, cell-based; details: Sus scrofa
Summary of the method: (§2)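 LLC-PK1 cells were exposed to cisplatin together with several concentrations of test compound. Phospho-JNK, p53 and cleaved caspase-3 protein levels were measured 24 h after cisplatin treatment.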

LLC-PK1 [4] = experiment: Renoprotective activity against cisplatin-induced cytotoxicity in pig LLC-PK1 cells assessed as decrease in p53 level at 2.5 uM by western blot analysis in presence of 25 uM cisplatin; type: functional, cell-based; details: Sus scrofa; summary of the method: as §2
LLC-PK1 [5] = experiment: Renoprotective activity against cisplatin-induced cytotoxicity in pig LLC-PK1 cells assessed as increase in cell survival at >1 uM by cell imaging analysis in presence of 25 uM cisplatin; type: functional, cell-based; details: Sus scrofa
LLC-PK1 [6] = experiment: Renoprotective activity against cisplatin-induced cytotoxicity in pig LLC-PK1 cells assessed as decrease in cleaved caspase-3 level by western blot analysis in presence of 25 uM cisplatin; type: functional, cell-based; details: Sus scrofa; summary of the method: as §2
LLC-PK1 [7] = experiment: Renoprotective activity against cisplatin-induced cytotoxicity in pig LLC-PK1 cells assessed as decrease in apoptotic cells at 25 uM after 24 hrs by Tali image-based cytometer analysis in presence of cisplatin; type: functional, cell-based; details: Sus scrofa
Summary of the method: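 LLC-PK1 cells were co-treated with cisplatin and test compound, then stained so that dead cells show red and apoptotic cells green. The percentage of apoptotic cells was counted on a Tali image-based cytometer.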

**Q.** For `S=C=NCCc1ccc(N=C=S)cc1`, which Activity (LLC-PK1 [1]) is on record?
**A.** >80%

**Q.** How did the Activity (LLC-PK1 [2]) turn out when `C[S+]([O-])CCCCN=C=S` (stereo not given) [SULFORAPHANE] was run?
**A.** >77%

**Q.** Which Activity (LLC-PK1 [1]) does the source give for `S=C=NCc1cccc(Cl)c1` here?
**A.** >80%

**Q.** `S=C=NCC(c1ccccc1)c1ccccc1` was tested. Which Activity (LLC-PK1 [3]) did it give?
**A.** Dose-dependent effect

**Q.** What about the Activity (LLC-PK1 [4]) of the same molecule?
**A.** Active

**Q.** What about the Activity (LLC-PK1 [5]) of the same molecule?
**A.** Active

**Q.** And the Activity (LLC-PK1 [6])?
**A.** Dose-dependent effect

**Q.** What about the Activity (LLC-PK1 [7]) of the same molecule?
**A.** Active

**Q.** What about the Activity (LLC-PK1 [1]) of the same molecule?
**A.** 93%

**Q.** `Oc1ccc(CCN=C=S)cc1` was tested. Which Activity (LLC-PK1 [1]) did it give?
**A.** >80%
